iPSC survival up – enhancers of single-cell hiPSC survival, primary screen, ATPlite luminescence; 100% = ROCK inhibitor wells, 0% = DMSO; survival enhancement, % at 20 µM; hit rate 0.044% among 360,000; in the data active = survival enhancement above about 18%;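 also: cells exposed to compounds for 16 hours before the ATP read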
Rev-erbA mod – modulators of Rev-erb alpha DNA binding, primary screen, biochemical, FITC-DNA, fluorescence polarization, uHTS; activity, % at 10 µM; Nuclear receptor subfamily 1 group D member 1 (Homo sapiens), P20393; hit rate 0.79% among 370,000; Rev-erbα–FITC-DNA binding, 90 min; AID 1259318, 2017;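 active = activity above about 14%, limit read from the data; passing the limit was not always enough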;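 also: 0% = DMSO wells with 35 nM protein and 100% = DMSO wells with 750 nM protein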
Target sequence (P20393 whole entry, looked up): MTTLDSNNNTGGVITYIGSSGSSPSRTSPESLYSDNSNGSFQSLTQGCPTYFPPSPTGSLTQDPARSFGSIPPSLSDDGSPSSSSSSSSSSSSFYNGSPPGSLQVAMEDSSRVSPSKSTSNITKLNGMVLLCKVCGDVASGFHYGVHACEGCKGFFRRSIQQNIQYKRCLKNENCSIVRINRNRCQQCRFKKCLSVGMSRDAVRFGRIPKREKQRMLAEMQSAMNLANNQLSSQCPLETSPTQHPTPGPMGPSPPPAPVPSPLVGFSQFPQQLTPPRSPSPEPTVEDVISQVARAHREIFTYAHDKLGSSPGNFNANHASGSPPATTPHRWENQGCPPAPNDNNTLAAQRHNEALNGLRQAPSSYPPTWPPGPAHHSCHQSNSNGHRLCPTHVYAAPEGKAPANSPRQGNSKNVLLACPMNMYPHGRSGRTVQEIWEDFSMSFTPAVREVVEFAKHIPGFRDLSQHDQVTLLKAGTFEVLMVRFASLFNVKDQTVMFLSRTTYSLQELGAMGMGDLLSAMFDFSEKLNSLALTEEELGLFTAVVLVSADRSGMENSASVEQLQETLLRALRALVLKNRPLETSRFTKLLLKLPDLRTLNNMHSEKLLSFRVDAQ
PG9 binder – binders of HIV-1 gp120 antibody PG9, primary screen, biochemical, TR-FRET; AID 624416, 2012; hit rate 0.43% among 360,000; TR-FRET gp120-PG9 antibody binding; HIV-1 gp120 / PG9 antibody interaction; inhibition, % at 6.7 µM; in the data active = inhibition above about 8.5%
T cruzi repl – inhibitors of intracellular T. cruzi growth, primary screen, luminescence, NIH3T3 host cells. T. cruzi beta-gal in NIH3T3, 90 h. inhibition, % (concentration not given with the values). hit rate 1.4% among 300,000. AID 1885, 2009;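 active = mean inhibition across valid replicates above about 55%, limit read from the data; inconclusive = mean below that limit but half or more replicates reach it; inactive = mean below it, under half of replicates reach it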;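 also: signal also drops with host cell toxicity which is not excluded here; 0% = plate median of DMSO wells and 100% = zero luminescence signal; higher percent means less beta-gal luminescence so fewer parasites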
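Read-out: Parasite load inhibition, % | Test system: Mouse NIH/3T3 fibroblasts infected with β-gal-expressing T. cruzi Tulahuen C4 | Amount: 5,000 cells/well | Medium: DMEM, 2% fetal bovine serum | Signal: GalScreen β-gal luminescence, detergent lysis, 60 min | Timing: 3 h attach, ≥90 h co-culture | Also added: Tulahuen C4 trypomastigotes, 5000/well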
H9c2 TAG inh – inhibitors of triacylglycerol accumulation, primary screen, cell-based, uHTS, fluorescence, H9c2. AID 651582, 2012. H9c2 cells, Nile Red lipid (TAG) fluorescence; cells loaded with 200 µM oleic acid. inhibition, % at 12.5 µM. hit rate 0.66% among 230,000;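 active = pattern-corrected inhibition of lipid staining of at least 50% with the nuclear-stain viability signal not falling by more than 50%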;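 also: 0% = DMSO wells and 100% = triacsin C control wells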
beta cell repl – inducers of MIN6 beta-cell proliferation, primary screen, ATP luminescence, uHTS; AID 2380, 2010; proliferation, % at 10 µM; MIN6 cells proliferation, ATPlite luminescence, 48 h; cells starved in 0.2% serum; 100% = growth in 10% serum; hit rate 0.29% among 330,000;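 active = compounds whose signal lies at least 3.5 SD above the mean of all wells on their plate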;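 also: 0% = DMSO-treated cells in low-serum medium and 100% = 10% serum control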
An asterisk follows results filed as active; ? = inconclusive; . = no result shown. A selection: hits, their analogues and other compounds. The true share with any hit is near 2.9%.

SMILES	iPSC survival up	Rev-erbA mod	PG9 binder	T cruzi repl	H9c2 TAG inh	beta cell repl
CC1CCc2nc3ccccc3c(C(=O)OCC(=O)N3CCc4ccccc43)c2C1 (centres undefined)	-1	7	-2	43	.	2
CC(C)NC(=O)c1sc2nc3c(c(-c4cccs4)c2c1N)CN(C)CC3	4	-2	-1	56*	-11	-3
O=C(COc1ccccc1[N+](=O)[O-])NCC1COc2ccccc2O1 (centres undefined)	-2	2	2	.	-10	-1
CCOC(=O)C1(Cc2cccc(OC)c2)CCN(Cc2cccc(O)c2)CC1	0	-3	-1	8	-30	-1
c1ccc2cc(OCCCn3ccnc3)ccc2c1	0	2	-1	63*	-2	-2
COC(=O)c1ccc(OC(=O)c2cccnc2SC)cc1	1	-1	0	-2	.	-1
CSc1nc(C)c2c(n1)N(c1ccc(F)cc1)CC2	0	16	10*	7	-7	3
O=C(N/N=C/c1cccc2cccnc12)c1ccccc1O	0	2	0	15	65*	-6
CC(=O)NC(c1cc(Cl)c2cccnc2c1O)C(C)C (centres undefined)	-3	2	-3	.	65*	-7
CCC(C(=O)OCC(=O)NC1CCS(=O)(=O)C1)c1ccccc1 (centres undefined)	0	0	0	-4	3	-1
Clc1cccc(CN2CCc3c([nH]c4ccccc34)C2)c1	0	-2	0	59*	.	-4
Cc1c(N(C)S(=O)(=O)c2cccc(C(=O)NCc3cccnc3)c2)c(=O)n(-c2ccccc2)n1C	1	-2	-1	.	-8	.
O=C(Nc1ccc(Nc2ccccc2)cc1)c1ccc(Cl)cc1	0	2	-1	13	-13	-5
CC(=O)c1ccc(N2CCC(c3cc(-c4ccc(Cl)cc4)n[nH]3)CC2)c([N+](=O)[O-])c1	1	.	.	74*	.	-6
COc1ccc(/C(C)=N/NC(=O)c2cc(-c3cccnc3)nc3ccccc23)cc1	-1	-2	0	-19	.	2
CCS(=O)(=O)NCC(c1cccnc1)N1CCN(c2ccc(OC)cc2)CC1 (centres undefined)	-1	-3	-2	58*	.	-3
COc1ccc(O)c(/C=N/NC(=O)c2ccc(OCc3cccc(Br)c3)cc2)c1	-1	-4	2	73*	4	-6
Cc1ccc2nc(NC(=O)c3cccc(-c4cc5ccccc5oc4=O)c3)sc2c1	.	13	0	64*	.	-5
O=C(Nc1ccc(Cl)c(Cl)c1)N(Cc1cccnc1)Cc1ccco1	-1	1	0	56*	.	-3
Cc1ccc(CSCCNC(=O)c2ccc(C)cc2)cc1	2	0	-3	-2	-13	-2
O=C(CSc1cn(CCNC(=O)c2ccccc2F)c2ccccc12)NCC1CCCO1 (centres undefined)	0	-2	-1	-7	3	-3
Cc1c(C)c2ccc(OC(C)C(=O)N3CC[C@@]4(O)CCCC[C@H]4C3)c(C)c2oc1=O (some centres undefined)	0	0	-1	-11	.	-2
O=C(Cn1cc2c(n1)CCCC2)NCc1cccnc1	1	6	1	-8	-13	0
O=C(/C=C/c1ccccc1)Nc1nc(-c2ccncc2)cs1	5	-5	0	66*	5	0
Cc1c(C(=O)Nc2cccc(Cl)c2)c2ccccn2c1CCc1ccncc1	-3	-3	-2	56*	-3	.
SMILES	iPSC survival up	Rev-erbA mod	PG9 binder	T cruzi repl	H9c2 TAG inh	beta cell repl
c1ccc(C(c2ccccc2)c2noc(CN3CCC(c4ccncc4)CC3)n2)cc1	1	-1	-1	61*	-38	0
COC(=O)C1=CN(c2ccc(OC)cc2)C=C(C(=O)OC)C1c1ccc([N+](=O)[O-])cc1	0	0	-2	60*	-22	-2
C/C(Cn1cnc([N+](=O)[O-])n1)=N/NC(=O)COc1ccccc1Cl	-2	0	-2	56*	20	-2
CCn1cc(-c2ccnc3cc(C(=O)O)nn23)c(C)n1	0	-1	1	-2	5	0
OCC1(Cc2ccc(Cl)cc2)CCN(Cc2ccc(Oc3ncccn3)cc2)CC1	0	-7	-4	59*	.	-3
Cc1nn(Cc2c(F)c(F)c(F)c(F)c2F)c(C)c1NC(=O)c1ccc(COc2ccc(Cl)cc2Cl)o1	5	-3	-1	67*	17	-2
C=CCN(c1ccccc1)S(=O)(=O)c1cccc(C(=O)NCc2ccco2)c1	0	0	1	.	-10	1
O=C(Nc1nc(-c2cc3ccccc3o2)cs1)c1ccc(S(=O)(=O)N2CCCC2)cc1	0	3	-2	66*	.	-6
CCOc1ccc(CCNC(=O)CSc2cc(=O)n(C)c3ccccc23)cc1OCC	-3	2	-3	13	.	0.0*
O=C(NCc1ccccc1)c1onc(CSc2ccccc2)c1C(=O)NCC1CC1	-3	3	0	58*	-1	-8
CN(/N=C/c1ccc([N+](=O)[O-])o1)c1ccccc1	-2	-3	-11	60*	-5	-4
Cn1nc([N+](=O)[O-])nc1Sc1nnc(-c2ccccc2)o1	-4	2	-1	69*	23	-6
COc1ccc(C2CC(c3ccc(Br)cc3)=NN2C(=O)CSC2=NN3CCCC(=O)N=C3S2)cc1 (centres undefined)	0	.	.	60*	.	-8
CCCn1nc(NC(=O)CC(C)C)c2cc3cccc(C)c3nc21	0	20	3	-5	.	-1
C#CCOCCOCCOCCNc1nc(N2CCN(C(=O)CCCCCCCCCCNC(=O)Cn3cc(C[C@@H](C)O)nn3)CC2)nc(N2CCN(C(=O)CCCCCCCCCCNC(=O)[C@H](CCCCN)n3cc(CCCC(=O)O)nn3)CC2)n1	-2	2	0	.	-18	-3
O=C(Nc1ccc(Cc2ccncc2)cc1)c1cccs1	0	-3	0	-9	-12	-3

High-throughput results (PubChem)
